Laboratory results as given in ChEMBL document CHEMBL1125330, “N-substituted pyrazino[2,3-c][1,2,6]thiadiazine 2,2-dioxides. A new class of diuretics” (J Med Chem, 1992).

Tests used:
Rattus norvegicus [1] = test: Urinary sodium 1 hr after the compound was administered 10 mg/kg po in rat; type: ADME, organism-based, Urine; parameters: dose 10 mg/kg, route oral; conditions: in vivo
In short: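 Onset and duration study in fasted, water-loaded male Sprague-Dawley rats housed two per metabolic cage, six pairs per group. Single oral dose given, then water 2.5 mL/100 g po. Urine volume and sodium (flame photometry) measured over 0-1, 1-2, 2-3, 3-4 and 4-6 h intervals. Mean values compared with vehicle by Student t-test.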

Rattus norvegicus [2] = test: Mean potassium excretion in rats when compound administered at 2.5 mg/kg po and vehicle dosed at 8.4 umol/kg; type: ADME, organism-based; parameters: dose 2.5 mg/kg, route oral; conditions: in vivo
In short: (§1)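 Male Sprague-Dawley rats (HC/CFY, 175-200 g), no food or water for 18 h before and during the test. Single gavage dose (2.5-160 mg/kg; vehicle 1% carboxymethyl cellulose/0.1% Tween 80, 0.5 mL/100 g bw), then distilled water 2.5 mL/100 g bw po. Individual metabolic cages, 6 h urine. K+ by flame photometry, Cl- colorimetric, as mequiv/6 h/kg bw; unpaired Student t-test vs control.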

Rattus norvegicus [3] = test: Volume of urine 1 hr after the compound was administered 10 mg/kg po in rat; type: ADME, organism-based; parameters: dose 10 mg/kg, route oral; conditions: in vivo
In short: (§2)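 Onset/duration protocol: male Sprague-Dawley rats (HC/CFY, 175-200 g), food and water withdrawn for 18 h before and during the test. Single gavage dose in 1% carboxymethyl cellulose/0.1% Tween 80 (0.5 mL/100 g bw), then distilled water load (2.5 mL/100 g bw po). Two rats per metabolic cage, six pairs per group. Urine collected at 0-1, 1-2, 2-3, 3-4 and 4-6 h; Na+ by flame photometry. Vehicle controls; nonpaired Student t-test.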

Rattus norvegicus [4] = test: Volume of urine 2 hr after the compound was administered 10 mg/kg po in rat; type: ADME, organism-based; parameters: dose 10 mg/kg, route oral; conditions: in vivo; in short: as §2
Rattus norvegicus [5] = test: Volume of urine 3h after the compound was administered 10 mg/kg po in rat; type: ADME, organism-based; parameters: dose 10 mg/kg, route oral; conditions: in vivo; in short: as §2
Rattus norvegicus [6] = test: Volume of urine 4 hr after the compound was administered 10 mg/kg po in rat; type: ADME, organism-based; parameters: dose 10 mg/kg, route oral; conditions: in vivo; in short: as §2
Rattus norvegicus [7] = test: Volume of urine 6 hr after the compound was administered 10 mg/kg po in rat; type: ADME, organism-based; parameters: dose 10 mg/kg, route oral; conditions: in vivo; in short: as §2
Rattus norvegicus [8] = test: Mean Chlorine excretion in rats when compound administered at 2.5 mg/kg po and vehicle dosed at 8.4 umol/kg; type: ADME, organism-based; parameters: dose 2.5 mg/kg, route oral; conditions: in vivo; in short: as §1
Rattus norvegicus [9] = test: Mean Chlorine excretion in rats when compound administered at 20 mg/kg po and vehicle dosed at 67.18 umol/kg; type: ADME, organism-based; parameters: dose 20 mg/kg, route oral; conditions: in vivo; in short: as §1
Rattus norvegicus [10] = test: Mean Chlorine excretion in rats when compound administered at 40 mg/kg po and vehicle dosed at 134.35 umol/kg; type: ADME, organism-based; parameters: dose 40 mg/kg, route oral; conditions: in vivo; in short: as §1
Rattus norvegicus [11] = test: Mean urinary output in rats when compound administered at 0 mg/kg po and vehicle dosed at 0 umol/kg; type: ADME, organism-based, Urine; parameters: dose 0 mg/kg, route oral; conditions: in vivo
In short: (§3)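 Water-loaded male Sprague-Dawley rats (HC/CFY, 175-200 g) fasted and without water for 18 h. Oral gavage of 2.5-160 mg/kg in 1% CMC with 0.1% Tween 80, then distilled water 2.5 mL/100 g po. Urine collected 6 h in metabolic cages, mean output in mL/6 h/kg bw. Unpaired Student t-test against vehicle; dose-response by linear regression.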

Rattus norvegicus [12] = test: Mean urinary output in rats when compound administered at 10 mg/kg po and vehicle dosed at 33.59 umol/kg; type: ADME, organism-based, Urine; parameters: dose 10 mg/kg, route oral; conditions: in vivo; in short: as §3
Rattus norvegicus [13] = test: Mean urinary output in rats when compound administered at 2.5 mg/kg po and vehicle dosed at 8.4 umol/kg; type: ADME, organism-based, Urine; parameters: dose 2.5 mg/kg, route oral; conditions: in vivo; in short: as §3
Rattus norvegicus [14] = test: Mean urinary output in rats when compound administered at 20 mg/kg po and vehicle dosed at 67.18 umol/kg; type: ADME, organism-based, Urine; parameters: dose 20 mg/kg, route oral; conditions: in vivo; in short: as §3
Rattus norvegicus [15] = test: Mean urinary output in rats when compound administered at 40 mg/kg po and vehicle dosed at 134.35 umol/kg; type: ADME, organism-based, Urine; parameters: dose 40 mg/kg, route oral; conditions: in vivo; in short: as §3
Rattus norvegicus [16] = test: Mean urinary output in rats when compound administered at 5 mg/kg po and vehicle dosed at 16.79 umol/kg; type: ADME, organism-based, Urine; parameters: dose 5 mg/kg, route oral; conditions: in vivo; in short: as §3
Rattus norvegicus [17] = test: Mean urinary output in rats when compound administered at 80 mg/kg po and vehicle dosed at 268.71 umol/kg; type: ADME, organism-based, Urine; parameters: dose 80 mg/kg, route oral; conditions: in vivo; in short: as §3
[18] = Acute toxicity in mice when given po; type: organism-based; conditions: mouse, in vivo, read-out: DL50 (the source's name)
In short: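 Male Swiss mice (SPF, HC/CFLP strain, 20–25 g), oral dosing; mortality followed over 15 days; LD50 derived by the Litchfield and Wilcoxon method.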

Rattus norvegicus [19] = test: Dose required to produce an excretion of 2 mequiv of Na+/kg bw/6h vs control groups; type: functional
In short: (§4)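 Male Sprague-Dawley rats (HC/CFY, 175-200 g), fasted and water-deprived 18 h before and during the test. Compound dosed by gavage in 1% carboxymethyl cellulose/0.1% Tween 80, then water load 2.5 mL/100 g bw po. Urine collected 6 h in metabolic cages; Na+ by flame photometry. Effective doses vs vehicle controls derived by linear regression of dose-response data.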

Rattus norvegicus [20] = species on record: Rattus norvegicus; test: Dose required to produce increase in 50 % in urine production vs control groups; type: functional; conditions: Rattus norvegicus, Urine; in short: as §4
Rattus norvegicus [21] = test: Post dosing time interval of maximum activity; type: functional
In short: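 Interval of peak activity taken from timed urine collections (0-1, 1-2, 2-3, 3-4, 4-6 h) after a single oral dose in water-loaded fasted rats, […]. Urine volume and Na+ excretion followed over time.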

**Q.** What does the source list for `NS(=O)(=O)c1cc2c(cc1Cl)NCNS2(=O)=O` [HYDROCHLOROTHIAZIDE]?
**A.** Urinary Na+ (Rattus norvegicus [1]): 0.19 m equiv; K (Rattus norvegicus [2]): 1.26 m equiv 6hr-1 kg-1 (body weight)-1; Urine volume (Rattus norvegicus [3]): 1.38 mL; Urine volume (Rattus norvegicus [4]): 4.97 mL; Urine volume (Rattus norvegicus [5]): 3.37 mL; Urine volume (Rattus norvegicus [6]): 2.92 mL; Urine volume (Rattus norvegicus [7]): 3.42 mL; Cl- (Rattus norvegicus [8]): 4.42 m equiv 6hr-1 kg-1 (body weight)-1; Cl- (Rattus norvegicus [9]): 4.67 m equiv 6hr-1 kg-1 (body weight)-1; Cl- (Rattus norvegicus [10]): 3.94 m equiv 6hr-1 kg-1 (body weight)-1; V (Rattus norvegicus [11]): 24.3 ml 6hr-1 (kg of body weight)-1; V (Rattus norvegicus [12]): 39.01 ml 6hr-1 (kg of body weight)-1; V (Rattus norvegicus [13]): 32.5 ml 6hr-1 (kg of body weight)-1; V (Rattus norvegicus [14]): 42.94 ml 6hr-1 (kg of body weight)-1; V (Rattus norvegicus [15]): 44.48 ml 6hr-1 (kg of body weight)-1; V (Rattus norvegicus [16]): 38.07 ml 6hr-1 (kg of body weight)-1; V (Rattus norvegicus [17]): 47.06 ml 6hr-1 (kg of body weight)-1; LD50 [18]: > 6000 mg/kg; ED2 (Rattus norvegicus [19]): 1.57 mg/kg; ED50 (Rattus norvegicus [20]): 4.86 mg/kg; Time (Rattus norvegicus [21]): 2 h
